Source: ChEMBL document CHEMBL1255392, “Pharmacokinetics of acyclovir and its metabolites in cerebrospinal fluid and systemic circulation after administration of high-dose valacyclovir in subjects with normal and impaired renal function” (Antimicrob Agents Chemother, 2010)

Legend:
Homo sapiens [1] = assay: Cmax in human CSF with normal renal function assessed as 8-OH-ACV level at 2000 mg, po every 6 hrs measured after fifth dose by LC/MS; format: ADME, organism-based, Cerebrospinal fluid; parameters: dose 2000 mg, route oral; conditions: in vivo
Outline: (§1)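 Six volunteers with normal renal function fasted from 8 h before to 2 h after the fifth dose. Intrathecal-catheter CSF and venous blood were sampled at 0–8 h and stored at −70°C. Noncompartmental Cmax, tmax and AUCτ (0–6 h) were derived; Cavg = AUCτ/τ.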

Homo sapiens [2] = assay: Tmax in human CSF with chronic kidney disease assessed as 8-OH-ACV level at 1500 mg, po every 12 hrs measured after fifth dose by LC/MS; format: ADME, organism-based, Cerebrospinal fluid; conditions: in vivo
Outline: (§2)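 Three CKD adults (CrCl ~15–30 ml/min) fasted around the final dose. Lumbar intrathecal catheter CSF and EDTA venous blood were taken predose and at 0.5–8 h plus 12 h, then stored at −70°C. Metabolites in serum/CSF were measured by SPE with isotope-labelled internal standards, reversed-phase HPLC and positive-ion MRM MS.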

Homo sapiens [3] = assay: Drug level in human plasma with chronic kidney disease assessed as 8-OH acyclovir level at 1500 mg, po every 12 hrs measured after fifth dose by LC/MS; format: ADME, organism-based; conditions: in vivo, read-out: Drug uptake; outline: as §2
Homo sapiens [4] = assay: Ratio of Cmax in human CSF to Cmax in human plasma with chronic kidney disease assessed as 8-OH-ACV level at 1500 mg, po every 12 hrs measured after fifth dose by LC/MS; format: ADME, organism-based
Homo sapiens [5] = assay: Drug level in human CSF with chronic kidney disease assessed as 8-OH acyclovir level at 1500 mg, po every 12 hrs measured after fifth dose by LC/MS; format: ADME, organism-based; conditions: in vivo, read-out: Drug uptake; outline: as §2
Homo sapiens [6] = assay: Tmax in human systemic circulation with normal renal function assessed as 8-OH-ACV level at 2000 mg, po every 6 hrs measured after fifth dose by LC/MS; format: ADME, organism-based; conditions: in vivo; outline: as §1
Homo sapiens [7] = assay: AUC (0 to 12 hrs) in human systemic circulation with chronic kidney disease assessed as 8-OH-ACV level at 1500 mg, po every 12 hrs measured after fifth dose by LC/MS; format: ADME, organism-based; parameters: dose 1500 mg, time < 12 hr, route oral; conditions: in vivo; outline: as §2
Homo sapiens [8] = assay: Cmax in human systemic circulation with normal renal function assessed as 8-OH-ACV level at 2000 mg, po every 6 hrs measured after fifth dose by LC/MS; format: ADME, organism-based; parameters: dose 2000 mg, route oral; conditions: in vivo; outline: as §1
Homo sapiens [9] = assay: AUC (0 to 6 hrs) in human systemic circulation with normal renal function assessed as 8-OH-ACV level at 2000 mg, po every 6 hrs measured after fifth dose by LC/MS; format: ADME, organism-based, Plasma; parameters: dose 2000 mg, time < 6 hr, route oral; conditions: in vivo; outline: as §1
Homo sapiens [10] = assay: Drug level in human CSF with normal renal function assessed as 8-OH acyclovir level at 2000 mg, po every 6 hrs measured after fifth dose by LC/MS; format: ADME, organism-based; conditions: in vivo, read-out: Drug uptake; outline: as §1
Homo sapiens [11] = assay: Cmax in human CSF with chronic kidney disease assessed as 8-OH-ACV level at 1500 mg, po every 12 hrs measured after fifth dose by LC/MS; format: ADME, organism-based, Cerebrospinal fluid; parameters: dose 1500 mg, route oral; conditions: in vivo; outline: as §2
Homo sapiens [12] = assay: Ratio of Cmax in human CSF to Cmax in human plasma with normal renal function assessed as 8-OH-ACV level at 2000 mg, po every 6 hrs measured after fifth dose by LC/MS; format: ADME, organism-based
Outline: (§3)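 For each normal-renal-function subject, the metabolite CSF Cmax was divided by the serum Cmax from samples taken 0–8 h after the fifth dose. Both were measured by LC/MS with isotope-labelled internal standards, and the ratio is given as mean ± SD.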

Homo sapiens [13] = assay: AUC (0 to 12 hrs) in human CSF with chronic kidney disease assessed as 8-OH-ACV level at 1500 mg, po every 12 hrs measured after fifth dose by LC/MS; format: ADME, organism-based; parameters: dose 1500 mg, time < 12 hr, route oral; conditions: in vivo; outline: as §2
Homo sapiens [14] = assay: AUC (0 to 6 hrs) in human CSF with normal renal function assessed as 8-OH-ACV level at 2000 mg, po every 6 hrs measured after fifth dose by LC/MS; format: ADME, organism-based; parameters: dose 2000 mg, time < 6 hr, route oral; conditions: in vivo; outline: as §1
Homo sapiens [15] = assay: Cmax in human systemic circulation with chronic kidney disease assessed as 8-OH-ACV level at 1500 mg, po every 12 hrs measured after fifth dose by LC/MS; format: ADME, organism-based; parameters: dose 1500 mg, route oral; conditions: in vivo; outline: as §2
Homo sapiens [16] = assay: Drug level in human plasma with normal renal function assessed as 8-OH acyclovir level at 2000 mg, po every 6 hrs measured after fifth dose by LC/MS; format: ADME, organism-based; conditions: in vivo, read-out: Drug uptake; outline: as §1
Homo sapiens [17] = assay: Tmax in human CSF with normal renal function assessed as 8-OH-ACV level at 2000 mg, po every 6 hrs measured after fifth dose by LC/MS; format: ADME, organism-based, Cerebrospinal fluid; conditions: in vivo; outline: as §1
Homo sapiens [18] = assay: Tmax in human systemic circulation with chronic kidney disease assessed as 8-OH-ACV level at 1500 mg, po every 12 hrs measured after fifth dose by LC/MS; format: ADME, organism-based; conditions: in vivo; outline: as §2
Homo sapiens [19] = assay: Drug level in human CSF with normal renal function assessed as CMMG level at 2000 mg, po every 6 hrs measured after fifth dose by LC/MS; format: ADME, organism-based; conditions: in vivo, read-out: Drug uptake; outline: as §1
Homo sapiens [20] = assay: Tmax in human systemic circulation with chronic kidney disease assessed as CMMG level at 1500 mg, po every 12 hrs measured after fifth dose by LC/MS; format: ADME, organism-based; conditions: in vivo; outline: as §2
Homo sapiens [21] = assay: Ratio of Cmax in human CSF to Cmax in human plasma with normal renal function assessed as CMMG level at 2000 mg, po every 6 hrs measured after fifth dose by LC/MS; format: ADME, organism-based; outline: as §3
Homo sapiens [22] = assay: Tmax in human CSF with normal renal function assessed as CMMG level at 2000 mg, po every 6 hrs measured after fifth dose by LC/MS; format: ADME, organism-based, Cerebrospinal fluid; conditions: in vivo; outline: as §1
Homo sapiens [23] = assay: Ratio of Cmax in human CSF to Cmax in human plasma with chronic kidney disease assessed as CMMG level at 1500 mg, po every 12 hrs measured after fifth dose by LC/MS; format: ADME, organism-based
Homo sapiens [24] = assay: Cmax in human CSF with normal renal function assessed as CMMG level at 2000 mg, po every 6 hrs measured after fifth dose by LC/MS; format: ADME, organism-based, Cerebrospinal fluid; parameters: dose 2000 mg, route oral; conditions: in vivo; outline: as §1
Homo sapiens [25] = assay: AUC (0 to 6 hrs) in human CSF with normal renal function assessed as CMMG level at 2000 mg, po every 6 hrs measured after fifth dose by LC/MS; format: ADME, organism-based; parameters: time < 6 hr, dose 2000 mg, route oral; conditions: in vivo; outline: as §1
Homo sapiens [26] = assay: AUC (0 to 12 hrs) in human systemic circulation with chronic kidney disease assessed as CMMG level at 1500 mg, po every 12 hrs measured after fifth dose by LC/MS; format: ADME, organism-based; parameters: dose 1500 mg, time < 12 hr, route oral; conditions: in vivo; outline: as §2
Homo sapiens [27] = assay: Tmax in human systemic circulation with normal renal function assessed as CMMG level at 2000 mg, po every 6 hrs measured after fifth dose by LC/MS; format: ADME, organism-based; conditions: in vivo; outline: as §1
Homo sapiens [28] = assay: Drug level in human CSF with chronic kidney disease assessed as CMMG level at 1500 mg, po every 12 hrs measured after fifth dose by LC/MS; format: ADME, organism-based; conditions: in vivo, read-out: Drug uptake; outline: as §2
Homo sapiens [29] = assay: AUC (0 to 12 hrs) in human CSF with chronic kidney disease assessed as CMMG level at 1500 mg, po every 12 hrs measured after fifth dose by LC/MS; format: ADME, organism-based; parameters: time < 12 hr, dose 1500 mg, route oral; conditions: in vivo; outline: as §2
Homo sapiens [30] = assay: Cmax in human systemic circulation with normal renal function assessed as CMMG level at 2000 mg, po every 6 hrs measured after fifth dose by LC/MS; format: ADME, organism-based; parameters: dose 2000 mg, route oral; conditions: in vivo; outline: as §1
Homo sapiens [31] = assay: Drug level in human plasma with normal renal function assessed as CMMG level at 2000 mg, po every 6 hrs measured after fifth dose by LC/MS; format: ADME, organism-based; conditions: in vivo, read-out: Drug uptake; outline: as §1
Homo sapiens [32] = assay: Cmax in human systemic circulation with chronic kidney disease assessed as CMMG level at 1500 mg, po every 12 hrs measured after fifth dose by LC/MS; format: ADME, organism-based; parameters: dose 1500 mg, route oral; conditions: in vivo; outline: as §2
Homo sapiens [33] = assay: Drug level in human plasma with chronic kidney disease assessed as CMMG level at 1500 mg, po every 12 hrs measured after fifth dose by LC/MS; format: ADME, organism-based; conditions: in vivo, read-out: Drug uptake; outline: as §2
Homo sapiens [34] = assay: Tmax in human CSF with chronic kidney disease assessed as CMMG level at 1500 mg, po every 12 hrs measured after fifth dose by LC/MS; format: ADME, organism-based, Cerebrospinal fluid; conditions: in vivo; outline: as §2
Homo sapiens [35] = assay: Cmax in human CSF with chronic kidney disease assessed as CMMG level at 1500 mg, po every 12 hrs measured after fifth dose by LC/MS; format: ADME, organism-based, Cerebrospinal fluid; parameters: dose 1500 mg, route oral; conditions: in vivo; outline: as §2
Homo sapiens [36] = assay: AUC (0 to 6 hrs) in human systemic circulation with normal renal function assessed as CMMG level at 2000 mg, po every 6 hrs measured after fifth dose by LC/MS; format: ADME, organism-based, Plasma; parameters: dose 2000 mg, time < 6 hr, route oral; conditions: in vivo; outline: as §1

Question: `Nc1nc2c(nc(O)n2COCCO)c(=O)[nH]1` was tested. Which Cmax (Homo sapiens [1]) did it give?
Answer: 62 nM

Question: And the Tmax (Homo sapiens [2])?
Answer: 7 h

Question: What about the concentration (Homo sapiens [3]) of the same molecule?
Answer: 1400 nM

Question: What about the Ratio (Homo sapiens [4]) of the same molecule?
Answer: 0.19

Question: What about the concentration (Homo sapiens [5]) of the same molecule?
Answer: 260 nM

Question: What about the Tmax (Homo sapiens [6]) of the same molecule?
Answer: 3.5 h

Question: What about the AUC (Homo sapiens [7]) of the same molecule?
Answer: 17 µM·h

Question: What about the Cmax (Homo sapiens [8]) of the same molecule?
Answer: 320 nM

Question: What about the AUC (Homo sapiens [9]) of the same molecule?
Answer: 1.4 µM·h

Question: What about the concentration (Homo sapiens [10]) of the same molecule?
Answer: 60 nM

Question: What about the Cmax (Homo sapiens [11]) of the same molecule?
Answer: 290 nM

Question: And the Ratio (Homo sapiens [12])?
Answer: 0.2

Question: What about the AUC (Homo sapiens [13]) of the same molecule?
Answer: 3.1 µM·h

Question: What about the AUC (Homo sapiens [14]) of the same molecule?
Answer: 0.34 µM·h

Question: And the Cmax (Homo sapiens [15])?
Answer: 1600 nM

Question: What about the concentration (Homo sapiens [16]) of the same molecule?
Answer: 240 nM

Question: What about the Tmax (Homo sapiens [17]) of the same molecule?
Answer: 2.4 h

Question: What about the Tmax (Homo sapiens [18]) of the same molecule?
Answer: 4 h

Question: With `Nc1nc2c(ncn2COCC(=O)O)c(=O)[nH]1` as the molecule, how does the concentration (Homo sapiens [19]) read?
Answer: 70 nM

Question: And the Tmax (Homo sapiens [20])?
Answer: 4.3 h

Question: What about the Ratio (Homo sapiens [21]) of the same molecule?
Answer: 0.025

Question: What about the Tmax (Homo sapiens [22]) of the same molecule?
Answer: 1.8 h

Question: And the Ratio (Homo sapiens [23])?
Answer: 0.025

Question: And the Cmax (Homo sapiens [24])?
Answer: 95 nM

Question: What about the AUC (Homo sapiens [25]) of the same molecule?
Answer: 0.42 µM·h

Question: And the AUC (Homo sapiens [26])?
Answer: 148 µM·h

Question: And the Tmax (Homo sapiens [27])?
Answer: 3.3 h

Question: What about the concentration (Homo sapiens [28]) of the same molecule?
Answer: 310 nM

Question: And the AUC (Homo sapiens [29])?
Answer: 3.8 µM·h

Question: What about the Cmax (Homo sapiens [30]) of the same molecule?
Answer: 4100 nM

Question: What about the concentration (Homo sapiens [31]) of the same molecule?
Answer: 2900 nM

Question: And the Cmax (Homo sapiens [32])?
Answer: 15000 nM

Question: And the concentration (Homo sapiens [33])?
Answer: 12000 nM

Question: And the Tmax (Homo sapiens [34])?
Answer: 6.7 h

Question: What about the Cmax (Homo sapiens [35]) of the same molecule?
Answer: 370 nM

Question: What about the AUC (Homo sapiens [36]) of the same molecule?
Answer: 17 µM·h
